Test results: paper PMC11740949 (Bioconjugate Chemistry, 2024)

Molecular target: T1, recombinant murine FAP (Mus musculus, UniProt P97321)
T1 sequence (P97321 1-761): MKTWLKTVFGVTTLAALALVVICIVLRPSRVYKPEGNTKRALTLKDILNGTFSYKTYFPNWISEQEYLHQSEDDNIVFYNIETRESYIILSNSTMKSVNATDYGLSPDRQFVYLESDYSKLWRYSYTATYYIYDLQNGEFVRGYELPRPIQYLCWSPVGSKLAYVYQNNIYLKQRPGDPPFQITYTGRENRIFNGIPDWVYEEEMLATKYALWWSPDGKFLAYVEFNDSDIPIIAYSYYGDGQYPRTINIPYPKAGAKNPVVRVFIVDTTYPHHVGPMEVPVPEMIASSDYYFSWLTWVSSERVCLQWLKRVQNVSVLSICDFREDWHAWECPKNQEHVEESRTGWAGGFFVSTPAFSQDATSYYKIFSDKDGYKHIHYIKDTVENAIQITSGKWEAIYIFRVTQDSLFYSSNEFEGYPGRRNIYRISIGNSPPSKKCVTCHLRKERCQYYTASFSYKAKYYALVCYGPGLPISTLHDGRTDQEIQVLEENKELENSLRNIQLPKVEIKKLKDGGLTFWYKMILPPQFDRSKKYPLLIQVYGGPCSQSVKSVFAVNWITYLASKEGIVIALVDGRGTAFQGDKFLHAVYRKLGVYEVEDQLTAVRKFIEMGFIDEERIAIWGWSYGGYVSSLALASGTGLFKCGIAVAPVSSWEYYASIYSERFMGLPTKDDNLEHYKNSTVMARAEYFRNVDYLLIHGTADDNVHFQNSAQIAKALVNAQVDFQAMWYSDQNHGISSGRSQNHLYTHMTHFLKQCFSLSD
Assay: FAP inhibition assay with fluorogenic substrate Z-Gly-Pro-AMC
Format: biochemical
Conditions: three-parameter fit
Summary of the method: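 Recombinant mouse FAP at 0.01 μg/100 μL in 50 mM Tris, 1.0 M NaCl, 0.1% BSA (w/v), pH 7.5. Test compound was serially diluted 1:5 (10 pM–10 μM) and preincubated with the enzyme for 30 min at 37 °C. Z-Gly-Pro-AMC was then added (10 μL of a 100 μM solution) for 60 min at 37 °C, and fluorescence was read at Ex 380/Em 460. Activity was scaled to no-inhibitor and no-enzyme wells, and IC50 came from a three-parameter inhibitor-vs-response fit.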

IC50: 0.59 nM
Structure (SMILES): N#C[C@@H]1CC(F)(F)CN1C(=O)CNC(=O)c1ccnc2ccc(OCCCN3CCN(C(=O)CN4CCN(CC(=O)O)CCN(CC(=O)O)CCN(CC(=O)O)CC4)CC3)cc12 [FAPi-4]
